The values that follow come from ChEMBL document CHEMBL1649414, “Synthesis and antiprotozoal activity of N-alkoxy analogues of the trypanocidal lead compound 4,4'-bis(imidazolinylamino)diphenylamine with improved human blood-brain barrier permeability” (J Med Chem, 2011).

In data set [1] the test system is Trypanosoma brucei rhodesiense. Put plainly: Antiprotozoal activity against bloodstream forms of Trypanosoma brucei rhodesiense STIB900 by alamar blue assay. The format is functional, organism-based. The essentials:
(§1)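 Alamar blue read-out; IC50 determined against bloodstream-form STIB900 trypanosomes, axenically grown L. donovani MHOM/ET/67/L82 amastigotes, or rat skeletal myoblast L-6 cells (cytotoxicity).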
For orientation: Alamar Blue is a resazurin reagent that responds to reducing activity.

In data set [2] the test system is Plasmodium falciparum. Put plainly: Antiprotozoal activity against chloroquine and pyrimethamine-resistant erythrocytic stages of Plasmodium falciparum K1 by [3H]hypoxanthine incorporation assay. The format is functional, organism-based. The essentials: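 P. falciparum K1 (chloroquine- and pyrimethamine-resistant) erythrocytic stages; IC50 determined by [3H]hypoxanthine incorporation assay.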

The subject of data set [3] is Leishmania donovani. The data set can be described thus: Antiprotozoal activity against amastigotes of Leishmania donovani MHOM/ET/67/L82 by alamar blue assay. The data set is classed as functional, organism-based. The essentials:
as §1

Data set [4] concerns L6. The data set can be described thus: Cytotoxicity against rat L6 cells. The format is cell-based. The essentials:
as §1

Data set [5] deals with Trypanosoma cruzi. The data set can be described thus: Antiprotozoal activity against trypomastigote forms of Trypanosoma cruzi Tulahuen C2C4 expressing LacZ by colorimetric CPRG assay.
Data set [6] is described as follows: Selectivity index, ratio of IC50 for rat L6 cells to IC50 for Trypanosoma brucei rhodesiense STIB900. As to conditions: L6 cells versus Trypanosoma brucei rhodesiense STIB900, read-out: Ratio IC50. The data set is classed as toxicity, cell-based. The essentials:
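Selectivity index = IC50 (rat L-6 myoblasts)/IC50 (T. b. rhodesiense STIB900 bloodstream forms). Both IC50 values were determined by Alamar blue assay.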

Data set [7] in a line: Selectivity index, ratio of IC50 for rat L6 cells to IC50 for chloroquine and pyrimethamine-resistant erythrocytic stages of Plasmodium falciparum K1. The data set is classed as toxicity, cell-based. To be noted: L6 cells versus Plasmodium falciparum K1 erythrocytic stages, read-out: Ratio IC50. The gist of the method:
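Selectivity index = IC50 (rat L-6 myoblasts, Alamar blue assay)/IC50 (P. falciparum K1 erythrocytic stages, [3H]hypoxanthine incorporation assay).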

For data set [8], the system named is Trypanosoma brucei rhodesiense. Put plainly: Antitrypanosomal activity against Trypanosoma brucei rhodesiense STIB900 infected in NMRI mouse assessed as host survival after 60 days at 20 mg/kg, ip qd for 4 days administered after 3 to 6 days postinfection. Details: dose 20 mg/kg. The data set is classed as functional, organism-based. The gist of the method:
(§2)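 Female NMRI mice infected ip with 2 10^4 bloodstream STIB900 forms; groups of four dosed ip (4 × 20 mg/kg) or orally (4 × 50 mg/kg) on days 3–6 post-infection; untreated infected controls. Tail-blood parasitemia followed to day 60; surviving aparasitemic mice at day 60 counted cured; mean survival and relapse days recorded.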

Data set [9] deals with Trypanosoma brucei rhodesiense. Put plainly: Antitrypanosomal activity against Trypanosoma brucei rhodesiense STIB900 infected in NMRI mouse assessed as host survival after 60 days at 50 mg/kg, po qd for 4 days administered after 3 to 6 days postinfection. The format is functional, organism-based. Details: dose 50 mg/kg. The gist of the method:
as §2

The subject of data set [10] is Trypanosoma brucei rhodesiense. Put plainly: Antitrypanosomal activity against Trypanosoma brucei rhodesiense STIB900 infected in NMRI mouse assessed as day of host death after 60 days at 20 mg/kg, ip qd for 4 days administered after 3 to 6 days postinfection. The data set is classed as functional. As to conditions: route intraperitoneal. The gist of the method: (§3)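 Female NMRI mice infected ip with 2 104 bloodstream forms of T. b. rhodesiense STIB900. Groups of four mice were treated ip (4 × 20 mg/kg) or po (4 × 50 mg/kg) on four consecutive days, days 3–6 postinfection. Untreated infected controls were included. Tail blood parasitemia was monitored to day 60. Day of death was recorded (cured mice counted as >60) to give mean survival days.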

The test system of data set [11] is Trypanosoma brucei rhodesiense. The data set can be described thus: Antitrypanosomal activity against Trypanosoma brucei rhodesiense STIB900 infected in NMRI mouse assessed as day of host death after 60 days at 50 mg/kg, po qd for 4 days administered after 3 to 6 days postinfection. The format is functional. The essentials:
as §3

Activity calls are given as the source filed them. The rule behind the calls is not given here.

For the compound `CON(CCN1C(=O)c2ccccc2C1=O)C(=S)Nc1ccc(Nc2ccc(NC(=S)N(CCN3C(=O)c4ccccc4C3=O)OC)cc2)cc1`, the IC50 is 73.8 µM in data set [1]; 2640 nM in [2]; 69 µM in [3]; over 124 µM in data set [4]; over 124 µM in data set [5].

As to `c1cc(Nc2ccc(NC3=NCCS3)cc2)ccc1NC1=NCCS1`, the IC50 in data set [1] amounted to 11.1 µM; in [2], 2430 nM; in data set [3], 120 µM; in [4], 52 µM; in [5], 30 µM. The selectivity ratio in [6] amounted to 4.7; in [7], 21.

For the compound `O=C1c2ccccc2C(=O)N1CCN(OCc1ccccc1)C(=S)Nc1ccc(Nc2ccc(NC(=S)N(CCN3C(=O)c4ccccc4C3=O)OCc3ccccc3)cc2)cc1`, the IC50 in data set [1] was 86.7 µM; in [2], 1360 nM; in [3] it was 36 µM; in [4] it was over 102 µM; in data set [5], over 100 µM.

Regarding `CON(CCNC(=S)Nc1ccc(Nc2ccc(NC(=S)NCCN(OC)S(=O)(=O)c3ccccc3[N+](=O)[O-])cc2)cc1)S(=O)(=O)c1ccccc1[N+](=O)[O-]`, the IC50 in data set [1] was 61.3 µM; in data set [2], 1810 nM; in data set [3], 68 µM; in [4] it was over 107 µM; in [5], over 108 µM.

`CON1CCN=C1Nc1ccc(Nc2ccc(NC3=NCCN3OC)cc2)cc1`: the IC50 in data set [1] was 0.83 µM; in data set [2], 450 nM; in data set [3], 39 µM; in data set [4], 54 µM; in data set [5] it was 136 µM. Moreover, the figures for the selectivity ratio in data set [6] and in [7] were 65.6 and 120, respectively. Moreover, the outcome in [8] and in data set [9] was inactive. Moreover, the Activity in data set [10] and in [11] was 7 days throughout.

Regarding `c1ccc(CON2CCN=C2Nc2ccc(Nc3ccc(NC4=NCCN4OCc4ccccc4)cc3)cc2)cc1`, the IC50 amounted to 0.32 µM in data set [1]; 200 nM in data set [2]; 104 µM in [3]; 11 µM in [4]; 6.6 µM in [5]. The selectivity ratio in [6] was found to be 34.7; in [7] it was 56. Besides, the outcome in [8] and in data set [9] was inactive. In addition, the Activity in [10] and in [11] was 7 days throughout.

As to `c1cc(Nc2ccc(NC3=NCCN3OC3CCCCO3)cc2)ccc1NC1=NCCN1OC1CCCCO1` (stereo not given), the IC50 in data set [1] is 1.18 µM; in data set [2], 750 nM; in data set [3] it was 41 µM; in data set [4] it was 20 µM; in [5] it was 24 µM. The selectivity ratio was 17 in data set [6] and 26 in data set [7]. The outcome in data set [8] and in [9] was inactive. Further, the Activity in data set [10] and in data set [11] was 7 days each time.

As to `CCON1CCN=C1Nc1ccc(Nc2ccc(NC3=NCCN3OCC)cc2)cc1`, the IC50 in data set [1] is 0.73 µM; in data set [2] it was 590 nM; in [3], 62 µM; in [4], 40 µM; in [5], 87 µM. Further, the selectivity ratio came to 55 in data set [6] and 68 in data set [7]. For the same compound, the outcome in [8] and in data set [9] was inactive. The Activity in [10] and in data set [11] was 7 days throughout.

As to `c1cc(Nc2ccc(NC3=NCCN3)cc2)ccc1NC1=NCCN1`, the IC50 in data set [2] is 9 nM. Further, the selectivity ratio worked out at 3070 in data set [6] and 24100 in data set [7]. Further, the outcome in [8] was Active. The result in data set [9] was inactive. For the same compound, the Activity in data set [10] was over 60 days; in [11], 7.75 days.

Consider `ON1CCN=C1Nc1ccc(Nc2ccc(NC3=NCCN3O)cc2)cc1`, for which the IC50 in data set [1] was 0.37 µM; in data set [2], 55 nM; in [3] it was 58 µM; in data set [4], 92 µM; in data set [5] it was over 204 µM. Further, the selectivity ratio amounted to 236 in data set [6] and 1670 in data set [7]. Besides, the result in [8] and in data set [9] was inactive. Also, the values for the Activity in [10] and in data set [11] were 25.3 days and 7 days, respectively.

In the case of `CCON(CCNC(=S)Nc1ccc(Nc2ccc(NC(=S)NCCN(OCC)S(=O)(=O)c3ccccc3[N+](=O)[O-])cc2)cc1)S(=O)(=O)c1ccccc1[N+](=O)[O-]`, the IC50 in data set [1] is 14.9 µM; in data set [2], 1940 nM; in [3], 14 µM; in [4], 67 µM; in [5], over 104 µM. The selectivity ratio in data set [7] was found to be 35.

Usually IC50 stands for the concentration needed to halve the response being measured. The low end stands for greater potency, the high end for weaker potency.
